Assay results: ChEMBL document CHEMBL1144713, “New selective inhibitors of steroid 11beta-hydroxylation in the adrenal cortex. Synthesis and structure-activity relationship of potent etomidate analogues” (J Med Chem, 2008)

Tests used:
[1] = (§1) Displacement of [131I]IMTO from CYP450c 11 in Wistar rat adrenal membrane; format: cell membranes
Method in brief: (§2)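 Crude membranes from whole adrenals of adult male Wistar rats, homogenized in 10 mM K2HPO4/10 mM HEPES pH 7.1 and washed; 0.06–0.1 mg original tissue per vial. Competitors at 0.1 nM–300 µM with 2 nM 131I-IMTO (carrier added) in buffer containing 150 mM NaCl, 23 °C, 20–30 min. Filtration, γ counting. Nonspecific binding with 10 µM ETO. IC50 and Hill coefficient from curve fit, mean ± SD.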

[2] = species: Rattus norvegicus; experiment: as §1; format: cell membranes; method in brief: as §2
[3] = Inhibition on cortisol secretion in human NCI-H295 cells after 48 hrs; format: functional, cell-based; conditions: for IC50: Homo sapiens, NCI-H295, 48 h
Method in brief: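 NCI-h295 adrenocortical cells grown in RPMI 1640 with insulin, transferrin, selenium and 5% FCS. Compounds at 10 nM–100 µM added to 1 million cells/mL for 48 h, in triplicate. Supernatant cortisol measured by RIA and expressed as percent of control, with control from six uninhibited determinations. IC50 derived from these percentages.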

| Structure (SMILES) | IC50 [1] | logIC50 [2] | logIC50 [3] | IC50 [3] |
| --- | --- | --- | --- | --- |
| COC(=O)c1cncn1[C@@H]1CCc2ccccc21 | 3.26 nM | – | – | – |
| COC(=O)c1cncn1[C@H](C)c1ccccc1 | 3.69 nM | 0.57 | 1.14 | 13.9 nM |
| COC(=O)c1cncn1[C@H](C)c1ccc(C)cc1 | 3.58 nM | – | – | – |
| COC(=O)c1cncn1[C@@H](C)c1ccccc1 | 492 nM | 2.69 | 2.77 | 593 nM |
| CC(C)OC(=O)c1cncn1[C@H](C)c1ccccc1 | 1.42 nM | – | – | – |
| C[C@H](c1ccccc1)n1cncc1C(=O)O | 123000 nM | – | – | – |
| CON(C)C(=O)c1cncn1[C@H](C)c1ccccc1 | 14 nM | 1.18 | 1.45 | 19.5 nM |
| CC[C@H](c1ccccc1)n1cncc1C(=O)OC | 6.23 nM | – | – | – |
| COC(=O)c1cncn1[C@H](C)c1cccnc1 | 20.7 nM | 1.32 | 1.72 | 52.2 nM |
| CC(=O)c1cncn1[C@H](C)c1ccccc1 | 59.8 nM | 1.78 | 1.96 | 59 nM |
| COC(=O)c1cncn1Cc1ccccc1 | 28.8 nM | 1.46 | 1.51 | 32.1 nM |
| COC(=O)c1cncn1[C@H](C)c1cccc(I)c1 | 4.44 nM | – | – | – |
| CNC(=O)c1cncn1[C@H](C)c1ccccc1 | 215 nM | 2.33 | 2.21 | 135 nM |
| COC(=O)c1cncn1Cc1cccnc1 | 870 nM | – | – | – |
| CCCOC(=O)c1cncn1[C@H](C)c1ccccc1 | 2.89 nM | – | – | – |
| COC(=O)c1cncn1[C@H](C)c1ccc(Br)cc1 | 8.95 nM | – | – | – |
| COC(=O)c1cncn1[C@H](C)c1ccc(CO)cc1 | 3.29 nM | – | – | – |
| CCOC(=O)c1cncn1[C@H](C)c1ccc(I)cc1 | 4.37 nM | – | – | – |
| C[C@H](c1ccccc1)n1cncc1C(=O)OCCF | 2.89 nM | 0.46 | 1.11 | 8.92 nM |
| COC(=O)c1cncn1[C@H](C)c1ccc(I)cc1 [IODOMETOMIDATE I-123, R-] | 8.98 nM | 0.954 | 0.84 | 6.95 nM |
| CCOC(=O)c1cncn1[C@H](C)c1ccccc1 [ETOMIDATE] | 1.08 nM | 0.033 | 0.66 | 4.57 nM |
